Source: ChEMBL document CHEMBL1949509, “Fluorinated dual antithrombotic compounds based on 1,4-benzoxazine scaffold” (Eur J Med Chem, 2012)
pIC50, pKi: −log10 of the molar value.

How the values were obtained:
Integrin alpha-V/beta-3 = Integrin alpha-V/beta-3 (Homo sapiens, UniProt P05106+P06756); experiment: Displacement of biotinylated fibrinogen from human […] receptor after 2 hrs by chemiluminescence assay; type: protein-complex assay
Coagulation factor X = Coagulation factor X (Homo sapiens, UniProt P00742); experiment: Inhibition of factor 10a using S-2222 as substrate preincubated for 15 mins prior substrate addition measured for every 10 secs by spectrophotometry
Coagulation factor X, sequence (P00742 41-179 limits assumed): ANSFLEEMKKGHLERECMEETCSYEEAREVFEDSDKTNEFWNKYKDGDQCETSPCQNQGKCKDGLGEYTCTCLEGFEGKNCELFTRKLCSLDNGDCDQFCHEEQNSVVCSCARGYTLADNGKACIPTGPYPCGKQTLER
Coagulation factor X, sequence (P00742 235-488 limits assumed): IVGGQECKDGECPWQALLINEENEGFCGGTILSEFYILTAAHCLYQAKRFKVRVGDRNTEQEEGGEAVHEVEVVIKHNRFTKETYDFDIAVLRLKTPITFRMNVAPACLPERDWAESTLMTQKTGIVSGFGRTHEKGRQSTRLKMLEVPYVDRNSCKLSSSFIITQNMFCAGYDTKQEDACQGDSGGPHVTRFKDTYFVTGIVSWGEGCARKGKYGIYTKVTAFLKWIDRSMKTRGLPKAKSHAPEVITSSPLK
Outline: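 Amidolytic chromogenic assay. Factor Xa at 1 mBAEEE/mL final with S-2222 at […] final. Inhibitor at three concentrations, diluted from 10 mmol/L DMSO stock, preincubated with enzyme in HBSA buffer for 15 min at 25 °C. A405 read every 10 s. Run in triplicate. Ki by Cheng–Prusoff from initial linear rates, averaged over concentration combinations.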

[1] = target: Integrin alpha-IIb/beta-3 (Homo sapiens, UniProt P05106+P08514); experiment: Displacement of biotinylated fibrinogen from human alpha2b-beta3 receptor after 2 hrs by chemiluminescence assay; type: protein-complex assay
Integrin alpha-IIb/beta-3, sequence (P05106 27-788 limits assumed): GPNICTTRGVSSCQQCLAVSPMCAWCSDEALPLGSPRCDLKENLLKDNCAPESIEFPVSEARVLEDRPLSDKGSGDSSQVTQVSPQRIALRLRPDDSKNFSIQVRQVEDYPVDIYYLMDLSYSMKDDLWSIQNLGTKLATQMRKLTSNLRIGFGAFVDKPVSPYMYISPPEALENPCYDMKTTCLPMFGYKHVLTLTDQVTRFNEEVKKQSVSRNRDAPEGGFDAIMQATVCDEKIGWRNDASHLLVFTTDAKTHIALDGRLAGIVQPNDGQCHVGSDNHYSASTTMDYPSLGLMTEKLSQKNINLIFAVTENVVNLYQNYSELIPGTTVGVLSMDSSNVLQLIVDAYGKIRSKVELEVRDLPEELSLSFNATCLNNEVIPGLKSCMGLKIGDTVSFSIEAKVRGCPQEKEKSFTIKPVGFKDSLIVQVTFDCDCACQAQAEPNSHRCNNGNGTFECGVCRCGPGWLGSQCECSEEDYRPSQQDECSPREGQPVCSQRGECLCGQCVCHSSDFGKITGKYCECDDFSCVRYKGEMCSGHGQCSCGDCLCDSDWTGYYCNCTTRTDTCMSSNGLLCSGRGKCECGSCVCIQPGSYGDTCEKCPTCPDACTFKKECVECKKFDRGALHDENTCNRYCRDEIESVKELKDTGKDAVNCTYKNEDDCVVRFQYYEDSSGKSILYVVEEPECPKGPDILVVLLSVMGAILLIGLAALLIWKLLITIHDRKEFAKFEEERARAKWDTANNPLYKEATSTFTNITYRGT
Integrin alpha-IIb/beta-3, sequence (P08514 32-887 limits assumed): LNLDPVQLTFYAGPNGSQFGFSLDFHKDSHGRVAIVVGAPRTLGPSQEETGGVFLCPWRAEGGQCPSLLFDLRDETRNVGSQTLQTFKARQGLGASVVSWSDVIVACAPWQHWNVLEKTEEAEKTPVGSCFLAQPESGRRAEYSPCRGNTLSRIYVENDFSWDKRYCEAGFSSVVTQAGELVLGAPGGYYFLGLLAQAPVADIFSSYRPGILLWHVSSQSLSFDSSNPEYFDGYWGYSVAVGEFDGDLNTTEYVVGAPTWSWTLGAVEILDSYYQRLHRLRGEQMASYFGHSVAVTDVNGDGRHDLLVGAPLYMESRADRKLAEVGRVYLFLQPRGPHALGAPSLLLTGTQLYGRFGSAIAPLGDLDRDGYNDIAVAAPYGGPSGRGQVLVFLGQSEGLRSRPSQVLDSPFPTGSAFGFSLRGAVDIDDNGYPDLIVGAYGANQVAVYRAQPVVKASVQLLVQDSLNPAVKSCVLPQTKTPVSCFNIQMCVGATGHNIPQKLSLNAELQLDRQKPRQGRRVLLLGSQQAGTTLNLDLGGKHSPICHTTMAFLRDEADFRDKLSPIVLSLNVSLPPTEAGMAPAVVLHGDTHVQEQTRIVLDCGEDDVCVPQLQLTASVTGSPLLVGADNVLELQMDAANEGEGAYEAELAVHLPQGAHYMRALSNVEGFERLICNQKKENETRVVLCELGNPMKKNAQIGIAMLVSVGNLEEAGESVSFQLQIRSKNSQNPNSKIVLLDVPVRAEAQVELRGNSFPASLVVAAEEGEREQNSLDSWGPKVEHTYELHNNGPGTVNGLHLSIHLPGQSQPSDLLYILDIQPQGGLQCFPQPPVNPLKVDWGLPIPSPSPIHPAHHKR
Integrin alpha-IIb/beta-3, sequence (P08514 891-1039 limits assumed): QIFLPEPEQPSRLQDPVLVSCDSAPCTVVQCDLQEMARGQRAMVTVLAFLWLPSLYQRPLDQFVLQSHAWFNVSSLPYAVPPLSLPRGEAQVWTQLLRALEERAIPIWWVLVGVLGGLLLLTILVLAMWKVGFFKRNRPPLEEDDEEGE

Prothrombin = Prothrombin (Homo sapiens, UniProt P00734)
[2] = Selectivity ratio of Ki for trypsin to Ki for thrombin
Outline: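 Trypsin at 0.5 nkat/mL with S-2222 at 50 and 100; thrombin at 0.5 NIH E/mL with S-2238 at […]. Triplicates, three inhibitor concentrations.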

[3] = Selectivity ratio of Ki for factor 10a to Ki for thrombin
Outline: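 Factor Xa at 1 mBAEEE/mL with S-2222 at 100 and 200; thrombin at 0.5 NIH E/mL with S-2238 at […]. Triplicates, three inhibitor concentrations.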

Integrin alpha-V/beta-3, sequence (P05106 27-788 limits assumed): as the sequence (P05106 27-788 limits assumed) above
Integrin alpha-V/beta-3, sequence (P06756 31-889 limits assumed): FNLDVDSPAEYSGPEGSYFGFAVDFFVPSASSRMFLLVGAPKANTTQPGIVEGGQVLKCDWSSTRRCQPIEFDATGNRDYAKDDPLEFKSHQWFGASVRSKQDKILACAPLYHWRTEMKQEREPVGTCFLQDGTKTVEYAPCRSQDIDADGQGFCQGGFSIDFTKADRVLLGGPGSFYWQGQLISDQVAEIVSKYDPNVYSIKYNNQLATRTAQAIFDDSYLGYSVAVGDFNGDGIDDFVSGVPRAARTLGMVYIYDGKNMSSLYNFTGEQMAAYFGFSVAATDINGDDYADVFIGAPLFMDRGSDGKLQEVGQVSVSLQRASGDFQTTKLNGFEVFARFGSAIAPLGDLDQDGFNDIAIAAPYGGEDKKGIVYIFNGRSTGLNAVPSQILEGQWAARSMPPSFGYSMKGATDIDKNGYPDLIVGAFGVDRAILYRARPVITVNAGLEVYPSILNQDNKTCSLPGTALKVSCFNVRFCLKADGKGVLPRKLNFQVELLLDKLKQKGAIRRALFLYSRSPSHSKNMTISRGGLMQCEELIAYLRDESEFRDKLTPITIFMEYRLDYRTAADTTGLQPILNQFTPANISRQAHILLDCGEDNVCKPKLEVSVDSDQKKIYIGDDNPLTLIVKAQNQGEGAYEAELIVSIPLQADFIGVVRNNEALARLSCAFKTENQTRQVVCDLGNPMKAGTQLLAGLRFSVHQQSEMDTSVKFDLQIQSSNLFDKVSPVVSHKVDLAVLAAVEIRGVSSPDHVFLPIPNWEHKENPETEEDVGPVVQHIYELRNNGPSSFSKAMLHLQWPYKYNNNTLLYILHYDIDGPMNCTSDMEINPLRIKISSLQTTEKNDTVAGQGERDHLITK
Integrin alpha-V/beta-3, sequence (P06756 891-1048 limits assumed): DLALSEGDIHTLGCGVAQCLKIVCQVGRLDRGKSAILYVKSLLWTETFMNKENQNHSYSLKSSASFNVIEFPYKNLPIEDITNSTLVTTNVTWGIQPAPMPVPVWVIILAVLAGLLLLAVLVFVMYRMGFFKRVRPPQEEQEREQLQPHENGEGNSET

Compound	pIC50 (Integrin alpha-V/beta-3)	pKi (Coagulation factor X)	pIC50 [1]	pKi (Prothrombin)	Ratio Ki [2]	Ratio Ki [3]
CN1CC(C)(COc2ccc(C(=N)N)cc2)Oc2ccc(N(CC(=O)O)Cc3cc(F)cc(F)c3)cc21 (configuration not stated)	< 4.00	5.01	5.60	6.12		
CCOC(=O)CN(Cc1cc(F)cc(F)c1)c1ccc2c(c1)OC(C)(COc1ccc(C(=N)N)cc1)CN2C (configuration not stated)	< 4.00	4.82	< 4.00			
CCOC(=O)C(=O)N(Cc1cc(F)cc(F)c1)c1ccc2c(c1)OC(C)(COc1ccc(C(=N)N)cc1)CN2C (configuration not stated)	< 4.00	6.10	< 4.00	7.74		
CCOC(=O)C(=O)N(Cc1ccc(F)c(F)c1)c1ccc2c(c1)OC(C)(COc1ccc(C(=N)N)cc1)CN2C (configuration not stated)	< 4.00	5.80	< 4.00	7.55		
CN1CC(C)(COc2ccc(C(=N)N)cc2)Oc2ccc(N(Cc3ccccc3)C(=O)C(=O)O)cc21 (configuration not stated)	< 4.00		5.55			
CCOC(=O)CN(Cc1ccc(F)c(F)c1)c1ccc2c(c1)N(C)CC(C)(COc1ccc(C(=N)N)cc1)O2 (configuration not stated)	< 4.00	5.10	< 4.00	6.08		
CCOC(=O)C(=O)N(Cc1ccc(F)cc1)c1ccc2c(c1)OC(C)(COc1ccc(C(=N)N)cc1)CN2C (configuration not stated)	< 4.00	5.55	< 4.00	7.64		
CCOC(=O)CN(Cc1ccccc1)c1ccc2c(c1)N(C)CC(C)(COc1ccc(C(=N)N)cc1)O2 (configuration not stated)	< 4.00		4.27			
CN1CC(C)(COc2ccc(C(=N)N)cc2)Oc2cc(N(Cc3ccc(F)c(F)c3)C(=O)C(=O)O)ccc21 (configuration not stated)	< 4.00	5.44	4.51			
CN1CC(C)(COc2ccc(C(=N)N)cc2)Oc2cc(N(Cc3cccc(F)c3)C(=O)C(=O)O)ccc21 (configuration not stated)	< 4.00	5.39	4.48			
CCOC(=O)C(=O)N(Cc1cc(F)cc(F)c1)c1ccc2c(c1)N(C)CC(C)(COc1ccc(C(=N)N)cc1)O2 (configuration not stated)	< 4.00	5.22	< 4.00			
CN1CC(C)(COc2ccc(C(=N)N)cc2)Oc2ccc(N(Cc3cccc(F)c3)C(=O)C(=O)O)cc21 (configuration not stated)	< 4.00	4.74	5.66			
CN1CC(C)(COc2ccc(C(=N)N)cc2)Oc2cc(N(CC(=O)O)Cc3ccc(F)c(F)c3)ccc21 (configuration not stated)	< 4.00	5.36	4.10	6.09	1.6	5.4
CCOC(=O)CN(Cc1cc(F)cc(F)c1)c1ccc2c(c1)N(C)CC(C)(COc1ccc(C(=N)N)cc1)O2 (configuration not stated)	< 4.00	5.01	< 4.00			
CN1CC(C)(COc2ccc(C(=N)N)cc2)Oc2cc(N(CC(=O)O)Cc3cccc(F)c3)ccc21 (configuration not stated)	< 4.00	5.18	4.22	6.49	5	
CN1CC(C)(COc2ccc(C(=N)N)cc2)Oc2cc(N(Cc3ccccc3)C(=O)C(=O)O)ccc21 (configuration not stated)	< 4.00		4.41			
CCOC(=O)CN(Cc1cccc(F)c1)c1ccc2c(c1)N(C)CC(C)(COc1ccc(C(=N)N)cc1)O2 (configuration not stated)	< 4.00	5.17	< 4.00	6.10		
CN1CC(C)(COc2ccc(C(=N)N)cc2)Oc2ccc(N(Cc3cc(F)cc(F)c3)C(=O)C(=O)O)cc21 (configuration not stated)	< 4.00	4.85	5.47			
CCOC(=O)C(=O)N(Cc1ccc(F)cc1)c1ccc2c(c1)N(C)CC(C)(COc1ccc(C(=N)N)cc1)O2 (configuration not stated)	< 4.00	5.26	< 5.00			

Compound	pIC50 (Integrin alpha-V/beta-3)	pKi (Coagulation factor X)	pIC50 [1]	pKi (Prothrombin)	Ratio Ki [2]	Ratio Ki [3]
CCOC(=O)CN(Cc1ccc(F)cc1)c1ccc2c(c1)N(C)CC(C)(COc1ccc(C(=N)N)cc1)O2 (configuration not stated)	< 4.00	5.18	< 4.00	6.14		
CCOC(=O)C(=O)N(Cc1cccc(F)c1)c1ccc2c(c1)OC(C)(COc1ccc(C(=N)N)cc1)CN2C (configuration not stated)	< 4.00	5.80	< 4.00	7.72		
CCOC(=O)C(=O)N(Cc1ccccc1)c1ccc2c(c1)N(C)CC(C)(COc1ccc(C(=N)N)cc1)O2 (configuration not stated)	< 4.00		4.31			
CCOC(=O)CN(Cc1ccc(F)c(F)c1)c1ccc2c(c1)OC(C)(COc1ccc(C(=N)N)cc1)CN2C (configuration not stated)	< 4.00	5.82	< 4.00			
CN1CC(C)(COc2ccc(C(=N)N)cc2)Oc2ccc(N(Cc3ccc(F)cc3)C(=O)C(=O)O)cc21 (configuration not stated)	< 4.00	4.79	5.74			
CCOC(=O)CN(Cc1ccc(F)cc1)c1ccc2c(c1)OC(C)(COc1ccc(C(=N)N)cc1)CN2C (configuration not stated)	< 4.00	5.80	< 4.00	6.44		
CCOC(=O)CN(Cc1cccc(F)c1)c1ccc2c(c1)OC(C)(COc1ccc(C(=N)N)cc1)CN2C (configuration not stated)	< 4.00	5.92	< 4.00			
CCOC(=O)C(=O)N(Cc1ccc(F)c(F)c1)c1ccc2c(c1)N(C)CC(C)(COc1ccc(C(=N)N)cc1)O2 (configuration not stated)	< 4.00	5.33	< 4.00			
CCOC(=O)C(=O)N(Cc1cccc(F)c1)c1ccc2c(c1)N(C)CC(C)(COc1ccc(C(=N)N)cc1)O2 (configuration not stated)	< 4.00	5.31	< 4.00			
CN1CC(C)(COc2ccc(C(=N)N)cc2)Oc2ccc(N(CC(=O)O)Cc3cccc(F)c3)cc21 (configuration not stated)	< 4.00	5.12	5.82	6.17		
CCOC(=O)CN(Cc1ccccc1)c1ccc2c(c1)OC(C)(COc1ccc(C(=N)N)cc1)CN2C (configuration not stated)	< 4.00		4.55	6.49		
CN1CC(C)(COc2ccc(C(=N)N)cc2)Oc2ccc(N(CC(=O)O)Cc3ccc(F)cc3)cc21 (configuration not stated)	< 4.00	5.11	5.70	6.12		
CN1CC(C)(COc2ccc(C(=N)N)cc2)Oc2cc(N(CC(=O)O)Cc3ccc(F)cc3)ccc21 (configuration not stated)	< 4.00	5.25	4.31	6.62		
CN1CC(C)(COc2ccc(C(=N)N)cc2)Oc2cc(N(CC(=O)O)Cc3cc(F)cc(F)c3)ccc21 (configuration not stated)	< 4.00	5.40	4.35	6.70	6.5	20
CN1CC(C)(COc2ccc(C(=N)N)cc2)Oc2cc(N(Cc3cc(F)cc(F)c3)C(=O)C(=O)O)ccc21 (configuration not stated)	< 4.00	5.80	4.51			
CN1CC(C)(COc2ccc(C(=N)N)cc2)Oc2cc(N(Cc3ccc(F)cc3)C(=O)C(=O)O)ccc21 (configuration not stated)	< 4.00	5.11	4.47			
CCOC(=O)C(=O)N(Cc1ccccc1)c1ccc2c(c1)OC(C)(COc1ccc(C(=N)N)cc1)CN2C (configuration not stated)	< 4.00		4.28			
CN1CC(C)(COc2ccc(C(=N)N)cc2)Oc2ccc(N(Cc3ccc(F)c(F)c3)C(=O)C(=O)O)cc21 (configuration not stated)	< 4.00	4.85	5.60			
CN1CC(C)(COc2ccc(C(=N)N)cc2)Oc2ccc(N(CC(=O)O)Cc3ccc(F)c(F)c3)cc21 (configuration not stated)	< 4.00	5.19	5.96	6.48	1.7	20
